Source: paper PMC7423752 (Acta biomaterialia, 2020)

Experiments:
[1] = tested on: PSMA-positive prostate cancer C4–2 cells; test: Cellular uptake of the micelle in cell monolayers; type: cell-based; settings: 0.5 and 1 h incubation
Outline: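 C4–2 cells seeded at 2×10^5 per well 24 h ahead. They were exposed at 37°C for 0.5 and 1 h to micelles with or without the PSMA ligand, or to free test compound. Cells were then PBS-washed and RIPA-lysed. Part of the lysate went to BCA protein assay; the rest was treated with 4N NaOH (RT, 1 h), neutralised with phosphate buffer and DCM-extracted. Uptake was normalised to total protein; mean ± SD, n = 3.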

[2] = cited from earlier work
PSMA [3] = settings: cited from earlier work
PSMA [4] = settings: read-out: Kd to PSMA; cited from earlier work

SMILES | cellular uptake, rank among groups [1] | water solubility [2] | IC50 (PSMA [3]; read-out: IC50 towards PSMA) [µM] | Ki (PSMA [3]; read-out: Ki towards PSMA) [µM] | Kd (PSMA [4]) [µM]
CO[C@H]1C(=O)[C@]2(C)[C@@H](OC)C[C@H]3OC[C@@]3(OC(C)=O)[C@H]2[C@H](OC(=O)c2ccccc2)[C@]2(O)C[C@H](OC(=O)[C@H](O)[C@@H](NC(=O)OC(C)(C)C)c3ccccc3)C(C)=C1C2(C)C [cabazitaxel, Cabazitaxel] | lowest uptake | very low |  |  | 
O=C(O)CCC(NC(=O)NC(CCC(=O)O)C(=O)O)C(=O)O (centres unmarked) [DUPA, 2-[3-(1,3-dicarboxypropyl)ureido]pentanedioic acid] |  |  | 0.047 | 0.008 | 0.014
